Data: ChEMBL document CHEMBL2034978, “Synthesis and evaluation of curcumin-related compounds for anticancer activity” (Eur J Med Chem, 2012)
Activity calls are given as the source filed them. The rule behind the calls is not given here.

Legend:
PC-3 [1] = experiment: Ratio of curcumin IC50 to compound IC50 for human PC3 cells; type: functional
Procedure, shortened: (§1)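 Curcumin served as positive control in each incubation, with its growth-inhibition data averaged across experiments.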

PANC-1 [2] = experiment: Cytotoxicity against human PANC1 cells after 72 hrs by MTT assay; type: functional, cell-based; conditions: PANC-1, 72 h
Procedure, shortened: (§2)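 Seeded at 0.2 × 10⁵ cells/ml, grown 24 h, then exposed 72 h to a range of concentrations (upper limit 30). MTT read-out: formazan dissolved in DMSO, absorbance at 540 nm, growth expressed as percent of DMSO-treated cells.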

[3] = target: Mitogen-activated protein kinase; ERK1/ERK2 (Homo sapiens) (UniProt P27361+P28482); experiment: Inhibition of ERK1/2 phosphorylation in human PC3 cells at 0.5 uM after 24 hrs by Western blotting relative to beta-actin; type: cell-based; conditions: PC-3
Procedure, shortened: (§3)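 PC-3 cells were seeded at 1 × 10⁵ cells/ml in 100 mm dishes, grown 24 h, then treated 24 h. Cells were lysed in Tris-HCl pH 7.4 buffer containing NaF, pyrophosphate, orthovanadate and Triton X-100, and lysates cleared at 12,000×g. Blots on PVDF were probed with anti-phospho-Akt or anti-phospho-Erk1/2, detected by ECL, quantified by optical density and normalized to β-actin.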

PC-3 [4] = experiment: Inhibition of Akt phosphorylation in human PC3 cells at 0.5 uM after 24 hrs by Western blotting relative to beta-actin; type: cell-based; procedure, shortened: as §3
PC-3 [5] = experiment: Induction of apoptosis in human PC3 cells at <1 uM after 96 hrs by morphology analysis; type: functional, cell-based
HT-29 [6] = experiment: Cytotoxicity against human HT-29 cells after 72 hrs by MTT assay; type: functional, cell-based; conditions: HT-29, 72 h; procedure, shortened: as §2
PC-3 [7] = experiment: Cytotoxicity against human PC3 cells after 72 hrs by MTT assay; type: functional, cell-based; conditions: PC-3, 72 h; procedure, shortened: as §2
PANC-1 [8] = experiment: Ratio of curcumin IC50 to compound IC50 for human PANC1 cells; type: functional; procedure, shortened: as §1
HT-29 [9] = experiment: Ratio of curcumin IC50 to compound IC50 for human HT-29 cells; type: functional; procedure, shortened: as §1

Chain of Mitogen-activated protein kinase; ERK1/ERK2 (Homo sapiens) (P27361 whole entry, looked up): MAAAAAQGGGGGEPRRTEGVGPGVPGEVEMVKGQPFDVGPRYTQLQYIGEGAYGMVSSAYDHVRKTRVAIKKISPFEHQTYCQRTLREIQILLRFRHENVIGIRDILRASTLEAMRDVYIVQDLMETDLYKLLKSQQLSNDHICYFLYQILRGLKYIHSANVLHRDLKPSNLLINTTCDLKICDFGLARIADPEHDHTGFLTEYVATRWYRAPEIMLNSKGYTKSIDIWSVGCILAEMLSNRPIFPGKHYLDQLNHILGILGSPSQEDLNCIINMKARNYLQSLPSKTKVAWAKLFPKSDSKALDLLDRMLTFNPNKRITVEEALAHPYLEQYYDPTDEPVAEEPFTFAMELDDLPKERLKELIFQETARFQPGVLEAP
Chain of Mitogen-activated protein kinase; ERK1/ERK2 (Homo sapiens) (P28482 whole entry, looked up): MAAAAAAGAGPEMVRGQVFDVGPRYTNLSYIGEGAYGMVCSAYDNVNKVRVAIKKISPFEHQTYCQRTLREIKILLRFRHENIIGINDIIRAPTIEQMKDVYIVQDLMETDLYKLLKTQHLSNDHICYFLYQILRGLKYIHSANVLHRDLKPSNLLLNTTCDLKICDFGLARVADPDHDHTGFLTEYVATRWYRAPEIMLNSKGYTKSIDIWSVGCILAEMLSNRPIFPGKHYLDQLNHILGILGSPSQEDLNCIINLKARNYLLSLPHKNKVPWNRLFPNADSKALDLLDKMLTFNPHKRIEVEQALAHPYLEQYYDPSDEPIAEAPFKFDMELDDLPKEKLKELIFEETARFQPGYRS

SMILES: COc1cc(/C=C2\COC/C(=C\c3cc(OC)c(OC)c(OC)c3)C2=O)cc(OC)c1OC
- Ratio IC50 (PC-3 [1]): 72
- IC50 (PANC-1 [2]): 0.52 µM
- inhibition [3]: Active
- inhibition (PC-3 [4]): Active
- Activity (PC-3 [5]): Active
- IC50 (HT-29 [6]): 0.16 µM
- IC50 (PC-3 [7]): 0.27 µM
- Ratio IC50 (PANC-1 [8]): 46
- Ratio IC50 (HT-29 [9]): 117
